Data taken from ChEMBL document CHEMBL1649165, “Activity profile in vitro of micafungin against Spanish clinical isolates of common and emerging species of yeasts and molds” (2009).
Values after ≈ are worked out from the molar mass of the structure shown.

Columns and labels:
Assay type in all cases: functional
Phialemonium curvatum = assay: Antimicrobial activity against Phialemonium curvatum by broth microdilution method; settings: Thyridium curvatum
In short: (§1)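 Filamentous fungus clinical isolates tested by the AFST-EUCAST reference broth microdilution method for moulds. For echinocandins, the endpoint was the minimum effective concentration: the lowest drug concentration giving aberrant hyphal growth, read with an inverted microscope.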

Pichia kudriavzevii = assay: Antimicrobial activity against Candida krusei by broth microdilution method
In short: (§2)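 Clinical isolates from human patients, tested by broth microdilution using the AFST-EUCAST reference procedure for fermentative yeasts. The MIC was read per that reference method.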

Pichia norvegensis = assay: Antimicrobial activity against Candida norvegensis by broth microdilution method; in short: as §2
Lewia infectoria = assay: Antimicrobial activity against Alternaria infectoria by broth microdilution method
In short: (§3)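 Clinical mould isolates, tested by broth microdilution using the AFST-EUCAST reference method for filamentous fungi. For echinocandins, the endpoint was the minimum effective concentration: the lowest drug concentration giving aberrant hyphal growth, read with an inverted microscope.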

Torulaspora delbrueckii = assay: Antimicrobial activity against Candida coliculosa by broth microdilution method; in short: as §2
[1] = test system: Scopulariopsis brevicaulis; assay: Antimicrobial activity against Scopulariopsis brevicaulis by broth microdilution method; in short: as §1
Magnusiomyces capitatus = assay: Antimicrobial activity against Dipodascus capitatus by broth microdilution method
Fusarium solani = assay: Antimicrobial activity against Fusarium solani by broth microdilution method; in short: as §1
Fusarium oxysporum = assay: Antimicrobial activity against Fusarium oxysporum by broth microdilution method; in short: as §3
[Candida] zeylanoides = Antimicrobial activity against Candida zeylanoides by broth microdilution method; settings: Dujonia zeylanoides; in short: as §2
Aspergillus ochraceus = assay: Antimicrobial activity against Aspergillus ochraceus by broth microdilution method; in short: as §3
Geotrichum candidum = assay: Antimicrobial activity against Galactomyces geotrichum by broth microdilution method
Clavispora lusitaniae = assay: Antimicrobial activity against Candida lusitaniae by broth microdilution method; in short: as §2
[Candida] intermedia = Antimicrobial activity against Candida intermedia by broth microdilution method; settings: Sungouiella intermedia; in short: as §2
Aspergillus sydowii = assay: Antimicrobial activity against Aspergillus sydowii by broth microdilution method; in short: as §3
Aspergillus niger = assay: Antimicrobial activity against Aspergillus niger by broth microdilution method; in short: as §3
Aureobasidium pullulans = assay: Antimicrobial activity against Aureobasidium pullulans by broth microdilution method
Scytalidium hyalinum = assay: Antimicrobial activity against Scytalidium hyalinum by broth microdilution method; settings: Neoscytalidium hyalinum; in short: as §1
Aspergillus sclerotiorum = assay: Antimicrobial activity against Aspergillus sclerotiorum by broth microdilution method; in short: as §3
Saccharomyces cerevisiae = assay: Antimicrobial activity against Saccharomyces cerevisiae by broth microdilution method
Scedosporium apiospermum = assay: Antimicrobial activity against Scedosporium apiospermum by broth microdilution method; in short: as §1
Exophiala jeanselmei = assay: Antimicrobial activity against Exophiala jeanselmei by broth microdilution method
Aspergillus versicolor = assay: Antimicrobial activity against Aspergillus versicolor by broth microdilution method; in short: as §3
Aspergillus glaucus = assay: Antimicrobial activity against Aspergillus glaucus by broth microdilution method; in short: as §3
Fennellia nivea = assay: Antimicrobial activity against Aspergillus niveus by broth microdilution method; in short: as §3
Paecilomyces lilacinus = assay: Antimicrobial activity against Paecilomyces lilacinus by broth microdilution method; settings: Purpureocillium lilacinum; in short: as §1
Neurospora sitophila = assay: Antimicrobial activity against Chrysonilia sitophila by broth microdilution method; in short: as §3
Trichosporon ovoides = assay: Antimicrobial activity against Trichosporon ovoides by broth microdilution method
In short: (§4)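 Nonfermentative yeast clinical isolates (Rhodotorula, Trichosporon) tested by broth microdilution. The EUCAST yeast recommendations were followed strictly, with one minor modification to improve growth. MIC was read as the endpoint.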

Naganishia albida = assay: Antimicrobial activity against Cryptococcus albidus by broth microdilution method
In short: (§5)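 Clinical isolates of nonfermentative yeasts, tested by broth microdilution following EUCAST recommendations. The only change from that method was a minor modification to improve growth.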

Lecythophora hoffmannii = assay: Antimicrobial activity against Lecythophora hoffmannii by broth microdilution method; settings: Coniochaeta hoffmannii; in short: as §1
Fusarium reticulatum = assay: Antimicrobial activity against Fusarium reticulatum by broth microdilution method; in short: as §1
Candida albicans = assay: Antimicrobial activity against Candida albicans by broth microdilution method; in short: as §2
[Candida] inconspicua = Antimicrobial activity against Candida inconspicua by broth microdilution method; settings: Pichia inconspicua; in short: as §2
Rhizomucor = assay: Antimicrobial activity against Rhizomucor spp.by broth microdilution method; in short: as §1
Kluyveromyces marxianus = assay: Antimicrobial activity against Candida kefyr by broth microdilution method; in short: as §2
[2] = test system: Cryptococcus deneoformans; assay: Antimicrobial activity against Cryptococcus neoformans var. neoformans by broth microdilution method; in short: as §5
Trichosporon asahii = assay: Antimicrobial activity against Trichosporon asahii by broth microdilution method; in short: as §4
Papiliotrema laurentii = assay: Antimicrobial activity against Cryptococcus laurentii by broth microdilution method; in short: as §5
Lichtheimia corymbifera = assay: Antimicrobial activity against Mycocladus corymbiferus by broth microdilution method; in short: as §1
Lomentospora prolificans = assay: Antimicrobial activity against Scedosporium prolificans by broth microdilution method; in short: as §1

Structure (SMILES): CCC(C)n1ncn(-c2ccc(N3CCN(c4ccc(OCC5COC(Cn6cncn6)(c6ccc(Cl)cc6Cl)O5)cc4)CC3)cc2)c1=O (stereo not given) [ITRACONAZOLE]
- MIC50 (Phialemonium curvatum): > 8 µg/mL
- MIC90 (Phialemonium curvatum): > 8 µg/mL
- MIC50 (Pichia kudriavzevii): 0.25 µg/mL (≈ 0.354 µM)
- MIC90 (Pichia kudriavzevii): 0.25 µg/mL (≈ 0.354 µM)
- MIC50 (Pichia norvegensis): 0.12 µg/mL (≈ 0.17 µM)
- MIC90 (Pichia norvegensis): > 8 µg/mL
- MIC50 (Lewia infectoria): 2 µg/mL (≈ 2.83 µM)
- MIC90 (Lewia infectoria): > 8 µg/mL
- MIC50 (Torulaspora delbrueckii): 0.12 µg/mL (≈ 0.17 µM)
- MIC90 (Torulaspora delbrueckii): > 8 µg/mL
- MIC50 [1]: > 8 µg/mL
- MIC90 [1]: > 8 µg/mL
- MIC50 (Magnusiomyces capitatus): 0.25 µg/mL (≈ 0.354 µM)
- MIC90 (Magnusiomyces capitatus): 0.5 µg/mL (≈ 0.709 µM)
- MIC50 (Fusarium solani): > 8 µg/mL
- MIC90 (Fusarium solani): > 8 µg/mL
- MIC50 (Fusarium oxysporum): > 8 µg/mL
- MIC90 (Fusarium oxysporum): > 8 µg/mL
- MIC50 ([Candida] zeylanoides): 0.12 µg/mL (≈ 0.17 µM)
- MIC90 ([Candida] zeylanoides): > 8 µg/mL
- MIC50 (Aspergillus ochraceus): 0.5 µg/mL (≈ 0.709 µM)
- MIC90 (Aspergillus ochraceus): > 8 µg/mL
- MIC50 (Geotrichum candidum): 0.5 µg/mL (≈ 0.709 µM)
- MIC90 (Geotrichum candidum): 2 µg/mL (≈ 2.83 µM)
- MIC50 (Clavispora lusitaniae): 0.02 µg/mL (≈ 0.0283 µM)
- MIC90 (Clavispora lusitaniae): 0.03 µg/mL (≈ 0.0425 µM)
- MIC50 ([Candida] intermedia): 0.12 µg/mL (≈ 0.17 µM)
- MIC90 ([Candida] intermedia): > 8 µg/mL
- MIC50 (Aspergillus sydowii): 0.5 µg/mL (≈ 0.709 µM)
- MIC90 (Aspergillus sydowii): > 8 µg/mL
- MIC50 (Aspergillus niger): 1 µg/mL (≈ 1.42 µM)
- MIC90 (Aspergillus niger): > 8 µg/mL
- MIC50 (Aureobasidium pullulans): 0.12 µg/mL (≈ 0.17 µM)
- MIC90 (Aureobasidium pullulans): > 8 µg/mL
- MIC50 (Scytalidium hyalinum): 0.12 µg/mL (≈ 0.17 µM)
- MIC90 (Scytalidium hyalinum): > 8 µg/mL
- MIC50 (Aspergillus sclerotiorum): 0.5 µg/mL (≈ 0.709 µM)
- MIC90 (Aspergillus sclerotiorum): > 8 µg/mL
- MIC50 (Saccharomyces cerevisiae): 0.5 µg/mL (≈ 0.709 µM)
- MIC90 (Saccharomyces cerevisiae): 2 µg/mL (≈ 2.83 µM)
- MIC50 (Scedosporium apiospermum): 1 µg/mL (≈ 1.42 µM)
- MIC90 (Scedosporium apiospermum): > 8 µg/mL
- MIC50 (Exophiala jeanselmei): 0.12 µg/mL (≈ 0.17 µM)
- MIC90 (Exophiala jeanselmei): > 8 µg/mL
- MIC50 (Aspergillus versicolor): 0.5 µg/mL (≈ 0.709 µM)
- MIC90 (Aspergillus versicolor): 1 µg/mL (≈ 1.42 µM)
- MIC50 (Aspergillus glaucus): 0.5 µg/mL (≈ 0.709 µM)
- MIC90 (Aspergillus glaucus): > 8 µg/mL
- MIC50 (Fennellia nivea): 0.5 µg/mL (≈ 0.709 µM)
- MIC90 (Fennellia nivea): > 8 µg/mL
- MIC50 (Paecilomyces lilacinus): > 8 µg/mL
- MIC90 (Paecilomyces lilacinus): > 8 µg/mL
- MIC50 (Neurospora sitophila): > 8 µg/mL
- MIC90 (Neurospora sitophila): > 8 µg/mL
- MIC50 (Trichosporon ovoides): 0.5 µg/mL (≈ 0.709 µM)
- MIC90 (Trichosporon ovoides): > 8 µg/mL
- MIC50 (Naganishia albida): 0.5 µg/mL (≈ 0.709 µM)
- MIC90 (Naganishia albida): > 8 µg/mL
- MIC50 (Lecythophora hoffmannii): 0.12 µg/mL (≈ 0.17 µM)
- MIC90 (Lecythophora hoffmannii): > 8 µg/mL
- MIC50 (Fusarium reticulatum): > 8 µg/mL
- MIC90 (Fusarium reticulatum): > 8 µg/mL
- MIC50 (Candida albicans): 0.02 µg/mL (≈ 0.0283 µM)
- MIC90 (Candida albicans): 0.03 µg/mL (≈ 0.0425 µM)
- MIC50 ([Candida] inconspicua): 0.12 µg/mL (≈ 0.17 µM)
- MIC90 ([Candida] inconspicua): > 8 µg/mL
- MIC50 (Rhizomucor): > 8 µg/mL
- MIC90 (Rhizomucor): > 8 µg/mL
- MIC50 (Kluyveromyces marxianus): 0.02 µg/mL (≈ 0.0283 µM)
- MIC90 (Kluyveromyces marxianus): 0.06 µg/mL (≈ 0.085 µM)
- MIC50 [2]: 0.12 µg/mL (≈ 0.17 µM)
- MIC90 [2]: 0.5 µg/mL (≈ 0.709 µM)
- MIC50 (Trichosporon asahii): 0.5 µg/mL (≈ 0.709 µM)
- MIC90 (Trichosporon asahii): > 8 µg/mL
- MIC50 (Papiliotrema laurentii): 0.5 µg/mL (≈ 0.709 µM)
- MIC90 (Papiliotrema laurentii): > 8 µg/mL
- MIC50 (Lichtheimia corymbifera): 1 µg/mL (≈ 1.42 µM)
- MIC90 (Lichtheimia corymbifera): > 8 µg/mL
- MIC50 (Lomentospora prolificans): > 8 µg/mL
- MIC90 (Lomentospora prolificans): > 8 µg/mL
